How the values were obtained:
[1] = melting temperature; fluorescence melt of hairpins on a sequencing array, two-state fit, raised by 9.35 °C to match UV melts; settings: sodium 0.088 M
Outline: (§1)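 Folding enthalpy and melting temperature were estimated with bootstrapped two-state fits and combined across four replicates by inverse-variance weighting, with fitted temperatures raised by 9.35 °C to match UV melts. The data were Cy3 fluorescence of library hairpins, with annealed Cy3 and quencher oligos, on a sequenced MiSeq flow cell in 50 mM Na-HEPES pH 8.0, 25 mM NaCl, imaged in 2.5 °C steps up to 60 °C and normalised to pre-quench Cy3 and control constructs.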

[2] = folding enthalpy; higher = less favourable; fluorescence melt of hairpins on a sequencing array, two-state fit; settings: sodium 0.088 M
Outline: as §1

Sequence	Tm [1]	folding enthalpy [2]
GCAAGCGAAAGCTCTTGC ((((((....)))..)))	43.6 °C	-16.1 kcal/mol
GCAAGCGAAAGCTTTGC ((((((....))).)))	53.7 °C	-21 kcal/mol
GCAAGCGGAAACACTTGC (((((.(....).)))))	48.3 °C	-46.6 kcal/mol
GCAAGCGGAAACGCTCAC (..((((....))))..)	30.5 °C	-9.17 kcal/mol
GCAAGCGGAAACGCTTAC (.(((((....))))).)	41.2 °C	-13.4 kcal/mol
GCAAGGAAACTTGC (((((....)))))	53.3 °C	-26.6 kcal/mol
GCAAGGCGAAAGCAATGC (((..((....))..)))	41.3 °C	-16 kcal/mol
GCAAGGCGAAAGCACTGC (((..((....))..)))	46.7 °C	-19.7 kcal/mol
GCAAGGCGAAAGCATGGC ((.(.((....)).).))	47.8 °C	-18 kcal/mol
GCAAGGCGAAAGCCAAGC ((..(((....)))..))	50.1 °C	-13.8 kcal/mol
GCAAGGCGAAAGCCACGC ((..(((....)))..))	47.1 °C	-14.6 kcal/mol
GCAAGGCGAAAGCCGGGC ((..(((....)))..))	65.5 °C	-20.9 kcal/mol
GCAAGGCGAAAGCGATGC (((..((....))..)))	53.4 °C	-11.4 kcal/mol
GCAAGGCGAAAGCGCTGC (((..((....))..)))	50.2 °C	-17.3 kcal/mol
GCAAGGCGAAAGCGTGGC ((.(.((....)).).))	46.9 °C	-20.2 kcal/mol
GCAAGGGGAAACCCTTGC (((((((....)))))))	68.3 °C	-38.3 kcal/mol
GCAAGGTCGAAAGACTGC (((..(((....))))))	40.5 °C	-19.1 kcal/mol
GCAAGTCGAAAGACGTGC (((.(((....))).)))	55.8 °C	-39.8 kcal/mol
GCAATAACGAAAGTTTGC (((..(((....))))))	41.3 °C	-26 kcal/mol
GCAATACCGAAAGGTTGC (((..(((....))))))	45.5 °C	-21.6 kcal/mol
GCAATACGAAAGTAGTGC (((.(((....))).)))	54.7 °C	-43.8 kcal/mol
GCAATAGAAATATTGC ((((((....))))))	46.4 °C	-26.5 kcal/mol
GCAATCCGAAAGGAATGC (((.(((....))).)))	54.5 °C	-34.5 kcal/mol

Sequence	Tm [1]	folding enthalpy [2]
GCAATCGAAAGATGCTGC ((((((....)))..)))	51.1 °C	-28.2 kcal/mol
GCAATCGGAAACGATCGC ((.((((....)))).))	47.2 °C	-36.4 kcal/mol
GCAATCGGAAACGGTTGC ((((.((....)).))))	55.8 °C	-43.8 kcal/mol
GCAATGAAAATTGC (((((....)))))	50.7 °C	-22.7 kcal/mol
GCAATGCGAAAGCAACGC ((..(((....)))..))	40.2 °C	-14.4 kcal/mol
GCAATGCGAAAGCACTGC (((.(((....))).)))	51.6 °C	-36.8 kcal/mol
GCAATGCGAAAGCAGCGC ((..(((....)))..))	55.9 °C	-18.8 kcal/mol
GCAATGCGAAAGCATAGC ((.((((....)))).))	57.8 °C	-18.6 kcal/mol
GCAATGCGAAAGCCATGC (((..((....))..)))	37.8 °C	-18.3 kcal/mol
GCAATGCGAAAGCGTAGC ((.(.((....)).).))	42.7 °C	-15.8 kcal/mol
GCAATTGAAAAATTGC ((((((....))))))	53.4 °C	-32 kcal/mol
GCAATTGGAAACAACTGC (((.(((....))).)))	34.8 °C	-26.6 kcal/mol
GCAATTGGAAACAATCGC ((.((((....)))).))	38.8 °C	-27.4 kcal/mol
GCACAAGGAAACTCGTGC ((((.((....)).))))	43.8 °C	-31.4 kcal/mol
GCACACCGAAAGGTTGC (((.(((....))))))	53.6 °C	-28.6 kcal/mol
GCACACCGAAAGGTTTGC (((.(((....))).)))	52.3 °C	-40.7 kcal/mol
GCACACGAAAGTGAATGC ((((((....)))..)))	42.8 °C	-23.9 kcal/mol
GCACACGAAAGTGCGTGC ((((((....)))..)))	52.1 °C	-17 kcal/mol
GCACACGAAAGTGGTGC ((((((....))).)))	59.6 °C	-33 kcal/mol
GCACACGAAAGTGTGTGC ((((((....)))..)))	68.2 °C	-18.9 kcal/mol
GCACACGGAAACGTACGC ((..(((....)))..))	35.6 °C	-25.2 kcal/mol
GCACAGCGAAAGCACTGC (((..((....))..)))	35.8 °C	-11.7 kcal/mol
GCACAGCGAAAGCCCTGC (((..((....))..)))	32.1 °C	-8.82 kcal/mol

Sequence	Tm [1]	folding enthalpy [2]
GCACAGCGAAAGCTTTGC (((.(((....))).)))	51.8 °C	-41.2 kcal/mol
GCACAGGGAAACCTGTAC (.(((((....))))).)	40.3 °C	-12.6 kcal/mol
GCACATGGAAACATATGC (((.(((....))).)))	36 °C	-26 kcal/mol
GCACATTCGAAAGAATGC (((..(((....))))))	33 °C	-13.8 kcal/mol
GCACCAGGAAACTAGTGC ((((.((....)).))))	40.2 °C	-29.2 kcal/mol
GCACCCCCGAAAGGGTGC (((..(((....))))))	66.6 °C	-30.6 kcal/mol
GCACCCCGAAAGGGATGC (((.(((....))).)))	57.5 °C	-40.6 kcal/mol
GCACCCGAAAGGGAGTGC ((((((....)))..)))	54 °C	-38.3 kcal/mol
GCACCCGAAAGGGATGC ((((((....))).)))	60.5 °C	-28.7 kcal/mol
GCACCCGAAAGGGCTGC ((((((....))).)))	55.2 °C	-31.4 kcal/mol
GCACCCGAAAGGGGTTGC ((((((....)))..)))	52.3 °C	-15.4 kcal/mol
GCACCCGGAAACGGGCGC ((.((((....)))).))	61.5 °C	-38 kcal/mol
GCACCGCGAAAGCAATGC (((..((....))..)))	27.3 °C	-8.2 kcal/mol
GCACCGCGAAAGCAGGGC ((.(.((....)).).))	57.5 °C	-16 kcal/mol
GCACCGCGAAAGCCCTGC (((..((....))..)))	28.2 °C	-7.23 kcal/mol
GCACCGCGAAAGCCGCGC ((.(.((....)).).))	41.4 °C	-16.8 kcal/mol
GCACCGCGAAAGCTCTGC (((..((....))..)))	27.4 °C	-10.9 kcal/mol
GCACCGCGAAAGCTGCGC ((.(.((....)).).))	47.4 °C	-24.4 kcal/mol
GCACCGGGAAACCGGTAC (.(((((....))))).)	41 °C	-14.8 kcal/mol
GCACCTCGAAAGAGATGC (((.(((....))).)))	50.6 °C	-40.3 kcal/mol
GCACCTCGAAAGAGCTGC (((.(((....))).)))	42.2 °C	-25.5 kcal/mol
GCACCTGGAAACAAGTGC ((((.((....)).))))	41.1 °C	-27.4 kcal/mol
GCACCTGGAAACAGATGC (((.(((....))).)))	44 °C	-28.4 kcal/mol

Sequence	Tm [1]	folding enthalpy [2]
GCACCTGGAAACAGGCGC ((.((((....)))).))	53.5 °C	-46.8 kcal/mol
GCACGCGAAAGCGAGTGC ((((((....)))..)))	59.5 °C	-21.1 kcal/mol
GCACGCGAAAGCGGATGC ((((((....)))..)))	54.9 °C	-15 kcal/mol
GCACGCGAAAGCGGCTGC ((((((....)))..)))	65.4 °C	-14.7 kcal/mol
GCACGCGAAAGCGTATGC ((((((....)))..)))	50.9 °C	-13.3 kcal/mol
GCACGGACGAAAGTCTGC (((..(((....))))))	42.5 °C	-12.9 kcal/mol
GCACGGCGAAAGCCCAGC ((..(((....)))..))	38.4 °C	-12.2 kcal/mol
GCACGGCGAAAGCCTCGC ((..(((....)))..))	42 °C	-16.5 kcal/mol
GCACGGCGAAAGCGGCGC ((.(.((....)).).))	57 °C	-24.1 kcal/mol
GCACGGCGAAAGCGGGGC ((.(.((....)).).))	64.9 °C	-31.5 kcal/mol
GCACGGCGAAAGCGTTGC (((..((....))..)))	49.3 °C	-18.5 kcal/mol
GCACGTCGAAAGACATGC (((.(((....))).)))	52.7 °C	-31.7 kcal/mol
GCACGTGGAAACGCGTGC (((((.(....).)))))	64.6 °C	-45.1 kcal/mol
GCACGTTCGAAAGAATGC (((..(((....))))))	29.6 °C	-16.9 kcal/mol
GCACTAGAAATAGTGC ((((((....))))))	55.4 °C	-33.6 kcal/mol
GCACTAGCGAAAGCTTGC (((..(((....))))))	38.6 °C	-12.6 kcal/mol
GCACTAGGAAACCAGTGC (((((.(....).)))))	48.3 °C	-34.1 kcal/mol
GCACTAGGAAACTGGTGC ((((.((....)).))))	52.9 °C	-34.5 kcal/mol
GCACTCGAAAGAGAATGC ((((((....)))..)))	35.1 °C	-24.6 kcal/mol
GCACTCGAAAGAGCATGC ((((((....)))..)))	35.2 °C	-14.4 kcal/mol
GCACTCGAAAGAGGCTGC ((((((....)))..)))	53 °C	-19.6 kcal/mol
GCACTCGAAAGAGTATGC ((((((....)))..)))	42.1 °C	-16.2 kcal/mol

Source: the array DNA melting data of Ke et al. (doi:10.1101/2024.01.08.574731)
